In the library only some 2.4% were active in any assay of this set; here they are far more common.
PP5 inh – blocks human protein phosphatase 5 activity. P53041. purified PP5c, OMFP substrate fluorescence. inhibition, % at 6.7 µM. actives 0.18% (n = 320,000). AID 1987;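 active = inhibition above the campaign's mean inhibition across all tested compounds plus 3 SD, cut at about 9.5% in these data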;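 also: 0% = DMSO only and 100% = 100 µM cantharidin control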
H9c2 protect – modulators protecting cardiomyocytes from myocardial damage | H9c2 cardiomyocytes, H2O2 injury protection, ATPLite, 2 h | protection from H2O2 cell death, % at 20 µM | actives 0.63% (n = 360,000);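 active = compounds giving at least 50% protection of heart cells from peroxide-induced death in the single-dose screen, raw or plate-pattern-corrected value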;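 also: 0% = DMSO wells with peroxide and 100% = DMSO wells without peroxide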
CTSL1 counter – cathepsin L1 inhibition, PFM18AAP counter-screen | recombinant F. hepatica cathepsin L1, Z-Leu-Arg-MCA fluorescence | inhibition, % at 5.96 µM | actives 0.49% (n = 300,000) | AID 1906;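 active = inhibition above the mean of all tested compounds plus 3 SD, set per screening campaign, cut at about 17% in these data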;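 also: 0% = plate median of test compound wells and 100% = 1 µM Z-Phe-Ala-diazomethylketone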
pCIP destab – lowers stability of the mouse p/CIP coactivator protein; Q05BA5; F442A p/CIP-EGFP cells, EGFP fluorescence, 16 h; decrease of EGFP signal, % at 10 µM; actives 0.01% (n = 290,000); AID 1984;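 active = EGFP signal decrease of at least 30% at 10 µM or well 3 SD below plate mean, unless failing retest; inactive = the rest, including hits failing retest or dose response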
JMJD2C inh – inhibitors of human GASC-1 (JMJD2C) demethylase | GST-JMJD2C(1-420) H3K9me3 demethylation, DELFIA europium | Q9H3R0 | AID 2099 | inhibition, % at 2.35 µM | actives 0.069% (n = 330,000);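 active = more than half of a compound's replicate wells show inhibition beyond 50%, single wells judged on their own value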;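 also: signal counts dimethyl H3K9 product captured on neutravidin plate; 0% = median of DMSO wells and 100% = 0.3 times that DMSO median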
Target sequence (Q9H3R0 1-420 limits assumed): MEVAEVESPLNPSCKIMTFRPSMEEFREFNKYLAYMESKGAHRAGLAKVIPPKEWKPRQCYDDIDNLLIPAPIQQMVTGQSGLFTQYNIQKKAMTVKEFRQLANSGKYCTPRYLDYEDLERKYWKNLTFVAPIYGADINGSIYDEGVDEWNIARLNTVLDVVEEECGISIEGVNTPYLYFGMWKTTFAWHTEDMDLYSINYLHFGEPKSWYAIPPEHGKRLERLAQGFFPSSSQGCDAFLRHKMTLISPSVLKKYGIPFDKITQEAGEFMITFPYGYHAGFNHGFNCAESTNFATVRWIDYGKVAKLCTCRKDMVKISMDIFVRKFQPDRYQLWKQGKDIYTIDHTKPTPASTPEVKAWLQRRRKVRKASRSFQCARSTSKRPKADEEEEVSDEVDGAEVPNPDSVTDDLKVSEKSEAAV
T cruzi repl – blocks replication of Trypanosoma cruzi. T. cruzi beta-gal in NIH3T3, luminescence, 90 h. inhibition, % (concentration not given with the values). actives 1.4% (n = 300,000). AID 1885;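 active = mean inhibition across valid replicates above about 55%, limit read from the data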;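 also: signal also drops with host cell toxicity which is not excluded here; 0% = plate median of DMSO wells and 100% = zero luminescence signal; higher percent means less beta-gal luminescence so fewer parasites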
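compound dosing = single 50 nL compound addition per well in DMSO | material = NIH/3T3 host cells with β-galactosidase reporter T. cruzi | input = 5,000 host fibroblasts per well | timing = ≥90 h infection period, 3 h prior cell attachment | read-out basis = percent inhibition of parasite-derived β-gal signal | detection = GalScreen β-gal luminescence, detergent lysis, 60 min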
Active calls of the source: *; nt = no result given.

SMILES	PP5 inh	H9c2 protect	CTSL1 counter	pCIP destab	JMJD2C inh	T cruzi repl
Cc1cccc(NC(=O)COC(=O)CN2C(=O)c3ccccc3C2=O)c1C	nt	-2	nt	nt	nt	nt
O=C(c1ccoc1)N1CCN(c2cc(-c3ccccc3)nc3cc(-c4ccccc4)nn23)CC1	nt	-9	nt	nt	nt	nt
O=C(COC(=O)c1ccccc1C(=O)OCC(=O)NCCc1c[nH]c2ccccc12)NCCc1c[nH]c2ccccc12	4	62*	-1	nt	-3	-18
Cc1ccc(CNC(=O)C2(C)CCN2C(=O)Cc2ccc(C(C)(C)C)cc2)cc1 (stereo not drawn)	nt	-5	nt	nt	nt	nt
CCC(=O)c1cc(F)c(N2CCN(S(=O)(=O)c3ccc(C)cc3)CC2)cc1C	2	-6	-1	-11	2	59*
CCOC(=O)N1CCC(N2C(=O)c3ccccc3C2Nc2cc(OC)c(OC)c(OC)c2)CC1 (stereo not drawn)	0	117*	0	0	-28	-5
O=C(NNC1=Nc2cccc3cccc1c23)c1ccc(Br)cc1	3	-10	2	-48	-43	62*
CCN1CCN(C2=C(NS(=O)(=O)c3ccc(Br)cc3)C(=O)c3ccccc3C2=O)CC1	1	-14	20*	-20	4	23
Clc1ccccc1Cn1nnc2c(NCCN3CCOCC3)ncnc21	1	5	0	0	91*	-1
CCOC(=O)C1CCN(CC(C)(C)NS(=O)(=O)c2ccccc2)CC1	-1	0	-2	-10	7	-3
COc1ccc(C2CC(=O)c3c(C)nc(N4CCN(Cc5ccccc5)CC4)nc3C2)cc1OC (stereo not drawn)	2	-14	4	-8	-9	55*
CCOc1ccccc1NC(=O)COC(=O)c1nc2nccc(C)n2n1	nt	-2	nt	nt	-2	nt
O=[S@]1Oc2ccccc2-c2ccccc21	0	10	-1	nt	9	-19
COc1ccc(CC(=O)Nc2ccc(S(=O)(=O)N(C)C3CCN(C)CC3)cc2)cc1	0	-3	nt	nt	nt	nt
CN(C)c1ccc(CNCCC(Cc2ccccc2)c2ccco2)cc1 (stereo not drawn)	-1	-16	0	-12	1	61*
COc1cc2cc(C(=O)N(C)C3CCS(=O)(=O)C3)[nH]c2cc1OC (stereo not drawn)	3	-4	1	-2	-3	-14
O=C(COC(=O)c1ccccn1)Nc1ccc2c(c1)OCCO2	nt	-2	nt	nt	14	nt
O=C(NC(NC(=S)Nc1c(Cl)cccc1Cl)C(Cl)(Cl)Cl)c1cccc([N+](=O)[O-])c1 (stereo not drawn)	0	-14	-5	-1	1	59*
NC(=S)N/N=C\c1c(OCc2ccccc2Cl)ccc2ccccc12	2	-16	30*	3	-7	nt
COc1ccc(/C=N/Nc2nnc(-c3ncc[nH]3)c3ccccc23)cc1	3	20	3	0	-4	3
O=C(CCC1CCCN(Cc2cccc(Cl)c2)C1)NCc1ccccc1F (stereo not drawn)	1	10	2	-9	4	61*
Cc1c(C(c2ccccc2Br)c2c(C)n(C)n(-c3ccccc3)c2=O)c(=O)n(-c2ccccc2)n1C	3	0	2	-3	-22	8
CCC(=O)NC(c1ccco1)c1cc(Cl)c2cccnc2c1O (stereo not drawn)	2	32	3	-13	1	63*
COC(=O)C1CN(C(=O)C(C)Oc2ccc(C)c(C)c2)c2ccccc2O1 (stereo not drawn)	5	4	2	-7	-7	-25
COc1ccc(Nc2ncnc3ccccc23)c(OC)c1	-1	-2	-5	-2	3	-11
SMILES	PP5 inh	H9c2 protect	CTSL1 counter	pCIP destab	JMJD2C inh	T cruzi repl
CSc1ccccc1NC(=O)c1cc(-c2cccnc2)nc2ccc(Br)cc12	5	12	-2	-13	-7	69*
Cc1ccc(C(=O)NNC(=S)NC(=O)c2ccccc2)cc1	3	12	-1	nt	14	30
CCc1cccc2c1Sc1ccccc1CC2N1CCNCC1 (stereo not drawn)	1	-15	-1	nt	-12	64*
O=C(Nc1ccc2cn[nH]c2c1)c1c(Cl)cccc1Cl	3	-3	-3	2	12	-6
CCOc1ccc(S(=O)(=O)c2c(C(=O)c3ccccc3)cnc3cc4c(cc23)OCCO4)cc1	0	-6	-2	6	-1	71*
CCOC(=O)Cc1csc(NC(=O)c2cc(-c3ccncc3)nc3ccccc23)n1	2	48	nt	nt	-2	nt
Fc1cccc(Cl)c1CNc1ccc(N2CCCC2)cc1	3	-16	-6	-17	-7	94*
CC(Cc1ccccc1)N1CCCC1=O (stereo not drawn)	nt	4	nt	nt	nt	nt
Cc1noc(C)c1C(=O)Nc1cc(S(=O)(=O)N2CCCCC2)ccc1N(C)C	nt	1	nt	nt	nt	nt
Nc1nonc1-n1nnc(C(=O)N/N=C/c2cc(Cl)ccc2O)c1CN1CCCCCC1	2	41	-2	nt	-2	56*
COc1ccc(CCNC(=O)c2cc3c(C)nccc3[nH]c2=O)cc1OC	-2	76*	6	-7	27	-2
Cc1cc(C)c2c(=O)n(CC(=O)Nc3ccc(Cl)cc3)sc2n1	9	-30	1	0	45	60*
Cc1noc(/C=C/c2ccco2)c1S(=O)(=O)N1CCC(C(=O)N2c3ccccc3CC2C)CC1 (stereo not drawn)	0	3	-1	-17	-46	58*
Cc1c(C(=O)Nc2ccccc2N2CCN(C)CC2)oc2ccc(F)cc12	nt	33	nt	nt	nt	nt
C[C@H](CO)N1C[C@H](C)[C@@H](CN(C)S(=O)(=O)c2cccs2)Oc2c(NC(=O)NC3CCCCC3)cccc2C1=O	nt	1	nt	nt	nt	nt
CN(C)CC(C)(C)CN=Cc1c(O)[nH]c2ccccc12	3	6	-1	-15	30	61*
Cc1ccc(C(=O)NCC(=O)OCC(=O)c2ccc3c(c2)NC(=O)CO3)cc1C	2	4	-23	-1	-2	-5
Cc1cc(N)n(-c2nc(-c3cccnc3)nc3ccccc23)n1	3	86*	0	-23	0	9
COc1cc2ccccc2cc1C(=O)Nc1ccc(Cc2ccncc2)cc1	6	-8	1	-10	6	62*
Cc1ccc(NC2=C(Cl)C(=O)OC2OC(=O)c2ccco2)cc1 (stereo not drawn)	2	1	81*	-10	-3	17

Assay outcomes (PubChem BioAssay)
